In ChEMBL document CHEMBL1122854, “Novel bis[1,6-dihydro-6,6-dimethyl-1,3,5-triazine-2,4-diamines] as antitrypanosomal agents” (1985):
Where “and” joins values, the source holds several entries; their conditions need not be identical. Equal entries are not always repeated.

Tests used:
[1] = tested on: Mus musculus; test: Antitrypanosomal activity was evaluated against Trypanosoma rhodesiense infections in mice, at dose 212 mg/kg, administered subcutaneously; Cures; format: functional; conditions: route subcutaneous
In short: (§1)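 IUR/HA Swiss mice (six weeks old, 30-32 g) infected i.p. with Wellcome CT strain T. rhodesiense. A single subcutaneous dose in peanut oil was given about 2 h after inoculation, with five mice per dose level. Positive control was stilbamidine or 2-hydroxystilbamidine isethionate at 40 mg/kg. Deaths before day 4 were scored toxic, and 30-day survivors cured.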

[2] = tested on: Mus musculus; test: (§2) Antitrypanosomal activity was evaluated against Trypanosoma rhodesiense infections in mice, at dose 26 mg/kg, administered orally; Cures; format: functional
In short: (§3)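 Oral dosing of IUR/HA Swiss mice (six weeks old, 30-32 g) infected i.p. with Wellcome CT strain T. rhodesiense, with five mice per dose level. Survival was followed for 30 days. Deaths before day 4 were counted as toxic and 30-day survivors as cured. ΔMST is the difference in mean survival time between treated and control mice.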

[3] = tested on: Mus musculus; test: Antitrypanosomal activity was evaluated against Trypanosoma rhodesiense infections in mice, at dose 106 mg/kg, administered orally; Cures; format: functional; in short: as §3
[4] = tested on: Mus musculus; test: Antitrypanosomal activity was evaluated against Trypanosoma rhodesiense infections in mice, at dose 424 mg/kg, administered orally; Cures; format: functional; in short: as §3
[5] = tested on: Mus musculus; test: (§4) Antitrypanosomal activity was evaluated against Trypanosoma rhodesiense infections in mice, at dose 424 mg/kg, administered orally; format: functional; conditions: route oral, 424 mg/kg; in short: as §3
[6] = tested on: Trypanosoma brucei rhodesiense; test: Antitrypanosomal activity was evaluated against Trypanosoma rhodesiense infections in mice, at dose 1.6 mg/kg, administered subcutaneously; format: functional; conditions: route subcutaneous
In short: (§5)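 Six-week-old IUR/HA Swiss mice (30-32 g), 5 per dose, infected ip with 0.5 mL of a 1:50 000 dilution of heparinized heart blood from donor mice infected 3 days before (Wellcome CT strain). Single sc dose in peanut oil about 2 h post-inoculation. Deaths before day 4 counted toxic. ΔMST versus untreated controls; survivors at 30 days counted cured.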

[7] = tested on: Mus musculus; test: Antitrypanosomal activity was evaluated against Trypanosoma rhodesiense infections in mice, at dose 106 mg/kg, administered orally; format: functional; conditions: route oral
[8] = tested on: Trypanosoma brucei rhodesiense; test: Antitrypanosomal activity was evaluated against Trypanosoma rhodesiense infections in mice, at dose 212 mg/kg, administered subcutaneously; format: functional; conditions: route subcutaneous; in short: as §5
[9] = tested on: Mus musculus; test: Antitrypanosomal activity was evaluated against Trypanosoma rhodesiense infections in mice, at dose 26 mg/kg, administered orally; format: functional; conditions: route oral
[10] = tested on: Mus musculus; test: as §2; format: functional; remark: listed apart in the source
[11] = tested on: Trypanosoma brucei rhodesiense; test: Antitrypanosomal activity against Trypanosoma rhodesiense infections in mice, 3.3 mg/kg administered subcutaneously; format: functional; conditions: route subcutaneous; in short: as §5
[12] = tested on: Mus musculus; test: as §4; format: functional; conditions: route oral
[13] = tested on: Trypanosoma brucei rhodesiense; test: Antitrypanosomal activity against Trypanosoma rhodesiense infections in mice, 6.6 mg/kg administered subcutaneously; format: functional; conditions: route subcutaneous; in short: as §5
[14] = tested on: Mus musculus; test: Antitrypanosomal activity was evaluated against Trypanosoma rhodesiense infections in mice, at dose 13 mg/kg, administered subcutaneously; format: functional; conditions: route subcutaneous; in short: as §5
[15] = tested on: Trypanosoma brucei rhodesiense; test: Antitrypanosomal activity against Trypanosoma rhodesiense infections in mice, 424 mg/kg administered subcutaneously; format: functional; conditions: route subcutaneous; in short: as §1
[16] = tested on: Mus musculus; test: Antitrypanosomal activity was evaluated against Trypanosoma rhodesiense infections in mice, at dose 13 mg/kg, administered subcutaneously;Toxic; format: functional; conditions: route subcutaneous; in short: as §1
[17] = tested on: Trypanosoma brucei rhodesiense; test: Antitrypanosomal activity was evaluated against Trypanosoma rhodesiense infections in mice, at dose 26 mg/kg, administered subcutaneously; format: functional; conditions: route subcutaneous; in short: as §1
[18] = tested on: Trypanosoma brucei rhodesiense; test: Antitrypanosomal activity was evaluated against Trypanosoma rhodesiense infections in mice, at dose 106 mg/kg, administered subcutaneously; format: functional; conditions: route subcutaneous; in short: as §1
[19] = tested on: Mus musculus; test: Antitrypanosomal activity was evaluated against Trypanosoma rhodesiense infections in mice, at dose 0.8mg/kg, administered subcutaneously

Row | SMILES | Cures [1] | Cures [2] | Cures [3] | Cures [4] | Toxic [5] | Delta MST [6] | Delta MST [7] | Delta MST [8] | Delta MST [9] | Delta MST [10] | Delta MST [11] | Delta MST [12] | Delta MST [13] | Delta MST [14] | Toxic [15] | Toxic [16] | Toxic [17] | Toxic [18] | Delta MST [19]
1 | CC1(C)N=C(N)N=C(N)N1c1ccc(/N=N/c2ccc(N3C(N)=NC(N)=NC3(C)C)cc2)cc1.Cl.Cl | 4 | 4 and 5 | 4 and 5 | 4 | 2 and 1 | 0 days | 5.9 days | 0.9 days | 1 days | 1.9 days | 0.2 days | 0.1 days | 1 days | 1.6 days | – | – | – | – | –
2 | CC1(C)N=C(N)N=C(N)N1c1cccc(NC(=O)Nc2cccc(N3C(N)=NC(N)=NC3(C)C)c2)c1.Cl.Cl | – | – | – | – | – | 0 days | – | – | – | – | 0 days | – | 0 days | – | 5 | 3 | 5 | 5 | 0.2 days
